# Measurements from different studies.
# Compare with care: the assays were run in different laboratories.
# CDK16: Cyclin-dependent kinase 16 (CDK16, Homo sapiens, UniProt Q00536)
# CDK16 with cyclin Y: Cyclin-dependent kinase 16, with cyclin Y (CDK16, Homo sapiens, UniProt Q00536)
target,effect on,mode,method,concentration,quantity,result,SMILES
CDK16,thermal stability,,DSF,10 µM,ΔTm,0.2 °C,Cn1c2c(c3ccccc31)C(C#N)C(C)(C)NC2=O (stereo not drawn)
CDK16,cell-free assay,,competition with immobilised ligand,1 µM,remaining binding,77%,CCCOc1ccc([C@H]2[C@H](C(=O)O)[C@@H](c3ccc4c(c3)OCO4)CN2CC(=O)Nc2c(CC)cccc2CC)cc1
CDK16,thermal stability,,DSF,10 µM,ΔTm,0.9 °C,N#CC1c2c([nH]c3c(Cl)c(Cl)ccc23)C(=O)NC12CCCCC2 (racemic)
CDK16,cell-free assay,inhibitor,,20 µM,remaining signal,0.15%,Nc1ncnc2occ(-c3ccc(NC(=O)Nc4cc(C(F)(F)F)ccc4F)cc3)c12
CDK16 with cyclin Y,enzyme activity,inhibitor,radiometric,1 µM,remaining activity,53%,CC(C)(C)c1nc(-c2cccc(NS(=O)(=O)c3c(F)cccc3F)c2F)c(-c2ccnc(N)n2)s1
CDK16,thermal stability,,DSF,10 µM,ΔTm,0.6 °C,Cn1c2c(c3ccc(Cl)c(Cl)c31)C(C#N)C1(CCCCC1)NC2=O (racemic)
CDK16,cell-free assay,,competition with immobilised ligand,1 µM,remaining binding,100%,CCS(=O)(=O)c1cc2cc(C[C@](O)(CC(C)(C)c3ccc(F)cc3C(N)=O)C(F)(F)F)[nH]c2cn1
CDK16 with cyclin Y,enzyme activity,inhibitor,,1 µM,activity vs control,101%,Cc1ccc(C(=O)NCc2ccsc2)cc1C#Cc1cn(C(C)C)c2ncnc(N)c12
CDK16,cell-free assay,,competition with immobilised ligand,1 µM,remaining binding,100%,O=C(O)c1cc(-c2ccc(C3CCNCC3)cc2)c2ccc(-c3ccc(C(F)(F)F)cc3)cc2c1
CDK16,target engagement in cells,inhibitor,chemoproteomics,20 mM,inhibition,38.5%,CCCCNc1ncc2c(-c3ccc(F)cc3)nn(C[C@H]3CC[C@H](N)CC3)c2n1
CDK16 with cyclin Y,enzyme activity,inhibitor,,10 µM,inhibition,-7%,O=C(CSc1nc2nccnc2c(=O)n1CCc1ccccc1)Nc1nccs1
CDK16,thermal stability,,DSF,10 µM,ΔTm,0 °C,Cn1c2c(c3ccc(Cl)c(Cl)c31)C(C#N)C1(CCN(C(=O)OC(C)(C)C)CC1)NC2=O (racemic)
